*: point of attachment. Biotin = O=C1N[C@H]2[C@H](CS[C@H]2CCCCC(=O)*)N1
Experiments:
VEGFR2 = VEGFR2 (Homo sapiens, UniProt P35968); experiment: Pull-down assay from HUVEC lysate, Western blotting; format: binding; details: biotin-peptide on streptavidin beads
Procedure, shortened: (§1)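 HUVEC at passage 3–6 grown in EGM2 and lysed. Lysate incubated with biotinylated test or control peptide captured on streptavidin beads. After washing, bound proteins and lysate input were immunoblotted with antibodies to VEGFR2 and Centaurin A.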

[1] = target: cytosolic kinase domain of EGFR (Homo sapiens, UniProt P00533); experiment: SPR; format: binding; details: protein up to 200 nM, HBS-EP, 25°C
[2] = Biodistribution after eye drop, cryosection stained with Alexa 488-streptavidin; format: in vivo, mouse; details: eye drop 5 µg/eye, C57BL/6, time points 10 minutes, 30 minutes, 1 hour, 2 hours, streptavidin staining
Centaurin alpha (CentA) = target: T1, Centaurin alpha (CentA) (Homo sapiens, UniProt O75689); experiment: Pull-down assay from HUVEC lysate, Western blotting; format: binding; details: biotin-peptide on streptavidin beads
T1 sequence (O75689 1-374): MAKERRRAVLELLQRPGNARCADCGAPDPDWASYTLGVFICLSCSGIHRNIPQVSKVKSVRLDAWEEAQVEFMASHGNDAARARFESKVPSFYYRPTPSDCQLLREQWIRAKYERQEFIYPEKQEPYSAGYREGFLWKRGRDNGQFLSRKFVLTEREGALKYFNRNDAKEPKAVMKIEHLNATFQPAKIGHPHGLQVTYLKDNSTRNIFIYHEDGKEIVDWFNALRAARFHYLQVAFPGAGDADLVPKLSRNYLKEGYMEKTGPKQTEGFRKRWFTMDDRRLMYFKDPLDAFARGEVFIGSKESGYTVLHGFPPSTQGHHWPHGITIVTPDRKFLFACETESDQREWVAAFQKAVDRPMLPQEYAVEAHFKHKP
Procedure, shortened: as §1

[3] = target: cytosolic kinase domain of PDGFRβ (Homo sapiens, UniProt P09619); experiment: SPR; format: binding; details: protein up to 200 nM, HBS-EP, 25°C
[4] = target: cytosolic kinase domain of PDGFRα (Homo sapiens, UniProt P16234); experiment: SPR; format: binding; details: protein up to 200 nM, HBS-EP, 25°C
[5] = test system: laser-induced CNV in C57BL/6 mice; experiment: Laser-induced choroidal neovascularization; format: in vivo, mouse
Procedure, shortened: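 C57BL/6 mice (7 weeks). Four 532 nm laser burns per mouse (200–355 mW, 50 µm, 70 msec). Test compound given as a daily eye drop (2 or 5 µg/eye in 5 µL PBS, days 1–14 or days 7–14) or as an intravitreal injection after laser (0.5–10 µg in 2 µL PBS), against control peptide or PBS. Day-14 OCT cross-section and ILB4-stained choroidal flat-mount area, averaged per mouse.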

[6] = intravitreal, human eyes; cited from earlier work
[7] = target: Kinesin-derived angiogenesis inhibitor (KAI), biotinylated (human) (UniProt Q9NQT8); experiment: SPR
[8] = target: recombinant cytosolic domain (789-1356 aa) of VEGFR2 (UniProt P35968 789-1356); experiment: SPR
recombinant cytosolic domain (789-1356 aa) of VEGFR2, sequence (P35968 789-1356): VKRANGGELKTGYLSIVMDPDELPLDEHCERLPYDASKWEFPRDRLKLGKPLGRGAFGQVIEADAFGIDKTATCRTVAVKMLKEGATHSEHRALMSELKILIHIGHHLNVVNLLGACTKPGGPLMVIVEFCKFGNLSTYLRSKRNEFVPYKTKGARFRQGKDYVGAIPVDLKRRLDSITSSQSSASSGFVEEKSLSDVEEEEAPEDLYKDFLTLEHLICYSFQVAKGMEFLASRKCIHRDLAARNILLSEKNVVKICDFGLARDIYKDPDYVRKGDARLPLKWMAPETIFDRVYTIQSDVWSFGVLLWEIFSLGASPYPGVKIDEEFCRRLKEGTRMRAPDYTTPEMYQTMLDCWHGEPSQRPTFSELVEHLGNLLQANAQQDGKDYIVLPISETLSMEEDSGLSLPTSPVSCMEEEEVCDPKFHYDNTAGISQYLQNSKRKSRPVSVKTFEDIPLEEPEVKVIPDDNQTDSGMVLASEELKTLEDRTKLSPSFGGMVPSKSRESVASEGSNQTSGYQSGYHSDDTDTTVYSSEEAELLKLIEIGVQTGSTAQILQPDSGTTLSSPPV

cytosolic kinase domain of PDGFRα, sequence (P16234 550-1089 limits assumed): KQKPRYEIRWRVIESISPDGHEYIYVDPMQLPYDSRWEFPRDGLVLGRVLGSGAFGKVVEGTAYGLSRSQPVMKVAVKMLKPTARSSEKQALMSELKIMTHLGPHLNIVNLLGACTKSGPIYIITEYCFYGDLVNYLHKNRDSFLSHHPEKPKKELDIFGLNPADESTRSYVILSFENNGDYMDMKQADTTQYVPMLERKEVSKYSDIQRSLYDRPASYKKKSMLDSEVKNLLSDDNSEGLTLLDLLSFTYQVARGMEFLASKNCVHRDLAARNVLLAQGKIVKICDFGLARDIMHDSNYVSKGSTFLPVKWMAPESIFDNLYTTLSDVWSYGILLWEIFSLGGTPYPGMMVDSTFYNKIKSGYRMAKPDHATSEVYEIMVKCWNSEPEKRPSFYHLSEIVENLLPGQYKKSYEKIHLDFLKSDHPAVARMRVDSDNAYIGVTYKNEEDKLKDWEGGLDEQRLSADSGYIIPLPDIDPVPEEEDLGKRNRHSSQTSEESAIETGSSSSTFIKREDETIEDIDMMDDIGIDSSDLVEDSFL
cytosolic kinase domain of PDGFRβ, sequence (P09619 554-1106 limits assumed): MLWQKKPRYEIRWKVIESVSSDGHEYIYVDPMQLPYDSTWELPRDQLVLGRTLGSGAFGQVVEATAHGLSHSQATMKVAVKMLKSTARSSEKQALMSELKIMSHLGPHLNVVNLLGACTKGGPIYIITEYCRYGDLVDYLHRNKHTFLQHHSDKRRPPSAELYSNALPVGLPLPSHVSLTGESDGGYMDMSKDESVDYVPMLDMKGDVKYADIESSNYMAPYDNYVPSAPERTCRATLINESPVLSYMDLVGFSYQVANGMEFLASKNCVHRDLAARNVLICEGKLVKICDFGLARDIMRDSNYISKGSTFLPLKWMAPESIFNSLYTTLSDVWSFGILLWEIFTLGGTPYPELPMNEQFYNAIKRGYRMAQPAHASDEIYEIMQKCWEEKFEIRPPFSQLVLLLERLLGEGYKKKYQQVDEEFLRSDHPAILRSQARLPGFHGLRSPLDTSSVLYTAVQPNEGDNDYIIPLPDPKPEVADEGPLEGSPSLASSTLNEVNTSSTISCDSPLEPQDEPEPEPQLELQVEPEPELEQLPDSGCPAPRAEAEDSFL
VEGFR2, sequence (P35968 20-1356): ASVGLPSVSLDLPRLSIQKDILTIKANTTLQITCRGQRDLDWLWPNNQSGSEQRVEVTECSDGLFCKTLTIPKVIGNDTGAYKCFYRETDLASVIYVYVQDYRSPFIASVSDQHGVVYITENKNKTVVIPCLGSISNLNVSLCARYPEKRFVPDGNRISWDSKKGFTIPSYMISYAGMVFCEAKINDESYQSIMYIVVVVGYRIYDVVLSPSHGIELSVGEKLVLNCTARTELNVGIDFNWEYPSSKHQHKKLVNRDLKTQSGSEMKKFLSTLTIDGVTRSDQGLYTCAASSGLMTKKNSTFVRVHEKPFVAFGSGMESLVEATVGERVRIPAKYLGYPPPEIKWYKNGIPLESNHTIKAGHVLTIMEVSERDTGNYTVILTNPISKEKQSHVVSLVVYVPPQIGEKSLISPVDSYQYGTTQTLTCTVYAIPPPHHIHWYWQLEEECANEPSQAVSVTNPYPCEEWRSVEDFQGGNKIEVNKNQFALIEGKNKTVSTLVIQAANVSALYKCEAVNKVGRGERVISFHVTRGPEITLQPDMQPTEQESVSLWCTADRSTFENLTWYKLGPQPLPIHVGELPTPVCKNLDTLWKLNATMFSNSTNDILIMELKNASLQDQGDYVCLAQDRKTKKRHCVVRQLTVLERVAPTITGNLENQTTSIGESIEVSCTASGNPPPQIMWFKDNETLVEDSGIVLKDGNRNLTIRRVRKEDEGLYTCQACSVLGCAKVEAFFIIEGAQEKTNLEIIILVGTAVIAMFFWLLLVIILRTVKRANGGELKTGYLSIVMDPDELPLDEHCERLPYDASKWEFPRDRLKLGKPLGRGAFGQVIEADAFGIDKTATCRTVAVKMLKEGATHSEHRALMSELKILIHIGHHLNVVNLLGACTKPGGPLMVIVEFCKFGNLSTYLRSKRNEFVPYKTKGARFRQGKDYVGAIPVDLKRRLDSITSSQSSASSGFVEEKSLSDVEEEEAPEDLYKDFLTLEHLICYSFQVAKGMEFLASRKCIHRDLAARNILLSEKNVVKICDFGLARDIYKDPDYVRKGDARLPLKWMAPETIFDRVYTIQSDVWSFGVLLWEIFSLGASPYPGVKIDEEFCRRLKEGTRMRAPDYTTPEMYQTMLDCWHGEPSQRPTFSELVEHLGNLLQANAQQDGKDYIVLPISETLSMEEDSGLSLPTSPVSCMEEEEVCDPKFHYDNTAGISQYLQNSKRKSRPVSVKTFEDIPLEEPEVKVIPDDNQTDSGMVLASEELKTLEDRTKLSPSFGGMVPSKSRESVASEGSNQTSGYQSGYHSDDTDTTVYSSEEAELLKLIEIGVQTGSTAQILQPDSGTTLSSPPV

## KAI: 23 aa peptide, aa 1238-1260 of human KIF13B, minimum binding site to VEGFR2; biotinylated N-terminus, amidated C-terminus (Biotin-SRGTPVDERLFLIVRVTVQLSHP-NH2; SMILES CC[C@H](C)[C@H](NC(=O)[C@H](CC(C)C)NC(=O)[C@H](Cc1ccccc1)NC(=O)[C@H](CC(C)C)NC(=O)[C@H](CCCNC(=N)N)NC(=O)[C@H](CCC(=O)O)NC(=O)[C@H](CC(=O)O)NC(=O)[C@@H](NC(=O)[C@@H]1CCCN1C(=O)[C@@H](NC(=O)CNC(=O)[C@H](CCCNC(=N)N)NC(=O)[C@H](CO)NC(=O)CCCC[C@@H]1SC[C@@H]2NC(=O)N[C@@H]21)[C@@H](C)O)C(C)C)C(=O)N[C@H](C(=O)N[C@@H](CCCNC(=N)N)C(=O)N[C@H](C(=O)N[C@H](C(=O)N[C@H](C(=O)N[C@@H](CCC(N)=O)C(=O)N[C@@H](CC(C)C)C(=O)N[C@@H](CO)C(=O)N[C@@H](Cc1c[nH]cn1)C(=O)N1CCC[C@H]1C(N)=O)C(C)C)[C@@H](C)O)C(C)C)C(C)C)
VEGFR2
  Interaction with VEGFR2 in pull-down: interacts
[1]
  Binding of EGFR to immobilized peptide (in words): did not bind
[2]
  Time at which peptide was detected in the retina and choroid: 30 min
Centaurin alpha (CentA)
  Interaction with CentA in pull-down: does not bind
[3]
  Binding of PDGFRβ to immobilized peptide (in words): very weak binding
[4]
  Binding of PDGFRα to immobilized peptide (in words): did not bind
[5]; eye drop 5 µg/eye daily from day 7 to day 14
  Regression of developed CNV: effective to regress neovascularization
[5]; eye drop 2∼5 µg/eye daily day 1 to day 14, 200 mW laser, day 14
  Area of CNV measured by OCT (cross-section) vs ctrl: significantly reduced
[5]; intravitreal injection 2 µg in 2 µL PBS after laser burn, 355 mW, C57BL/6, P = 0.045 (OCT), P = 0.034 (ILB4), one-way ANOVA
  Effect on CNV vs PBS (OCT and ILB4 staining): significantly inhibited

## bevacizumab
[6]
  Aqueous half-life: 236 h

## ranibizumab
[6]
  Aqueous half-life: 173 h

## recombinant cytosolic domain of PDGFRB (domain or fragment)
[7]
  Kd: > 200 nM

B1: Kinesin-derived angiogenesis inhibitor (KAI), biotinylated (peptide, UniProt Q9NQT8 1238-1260, looked up)
peptide: Biotin-SRGTPVDERLFLIVRVTVQLSHP-NH2
SMILES: CC[C@H](C)[C@H](NC(=O)[C@H](CC(C)C)NC(=O)[C@H](Cc1ccccc1)NC(=O)[C@H](CC(C)C)NC(=O)[C@H](CCCNC(=N)N)NC(=O)[C@H](CCC(=O)O)NC(=O)[C@H](CC(=O)O)NC(=O)[C@@H](NC(=O)[C@@H]1CCCN1C(=O)[C@@H](NC(=O)CNC(=O)[C@H](CCCNC(=N)N)NC(=O)[C@H](CO)NC(=O)CCCC[C@@H]1SC[C@@H]2NC(=O)N[C@@H]21)[C@@H](C)O)C(C)C)C(=O)N[C@H](C(=O)N[C@@H](CCCNC(=N)N)C(=O)N[C@H](C(=O)N[C@H](C(=O)N[C@H](C(=O)N[C@@H](CCC(N)=O)C(=O)N[C@@H](CC(C)C)C(=O)N[C@@H](CO)C(=O)N[C@@H](Cc1c[nH]cn1)C(=O)N1CCC[C@H]1C(N)=O)C(C)C)[C@@H](C)O)C(C)C)C(C)C
[8]
  Kd: 6.8 ± 0.6 nM

— PMC7862734 (Investigative Ophthalmology & Visual Science, 2021)
